Consider three molecules from ChEMBL document CHEMBL1141435, “Serinocyclins A and B, cyclic heptapeptides from Metarhizium anisopliae” (J Nat Prod, 2007).

One assay has as its system Saccharomyces cerevisiae. In words: Antifungal activity against Saccharomyces cerevisiae at 10 ug/disc after 48 hrs by disc diffusion assay. It is filed as functional. The note with it: read-out: IZ. The procedure, abridged: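 Yeast grown on 1% yeast extract, 2% peptone, 1.5% agar with either 2% dextrose or 2% glycerol. Plates were spread with 0.5 mL of a suspension in H2O adjusted to OD600 0.5 and dried 1 h. Samples went onto 7 mm paper disks in 10 µL MeOH, air-dried 1 h. Zones were read every 24 h for 4 days. Filipin at 10 µg/disk was the positive control, MeOH and formic acid the negatives.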
(In general: Agar diffusion results depend on both activity and mobility in agar.)

The test system of another assay is Beauveria bassiana. In words: Antifungal activity against Beauveria bassiana at 10 ug/disc after 48 hrs by disc diffusion assay. It is filed as functional. Conditions: read-out: IZ. The procedure, abridged:
(§1)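 Fungal targets grown on potato dextrose agar plates (9 cm), each spread with 0.6 mL of a conidial suspension (ca. 1 × 10^6 conidia/mL H2O) and dried 1 h. Samples went onto 7 mm filter paper disks in 10 µL MeOH, air-dried 1 h, then placed on the plates. Inhibition zones were read every 24 h for 4 days. Filipin at 10 µg/disk was the positive control, MeOH and formic acid at 10 µL/disk the negatives.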

The subject of a further assay is Bacillus cereus. In words: Antibacterial activity against Bacillus cereus at 10 ug/disc after 48 hrs by disc diffusion assay. It is filed as functional. Conditions: read-out: IZ. The procedure, abridged: (§2)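 Target strains grown on nutrient agar plates (9 cm), each spread with 0.6 mL of a 24 h nutrient broth culture and dried 1 h. Samples went onto 7 mm filter paper disks in 10 µL MeOH and were air-dried 1 h before placement. Inhibition zones were checked every 24 h for 4 days. Tetracycline at 10 µg/disk was the positive control, MeOH and formic acid at 10 µL/disk the negatives.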

The subject of a further assay is Colletotrichum. In words: Antifungal activity against Colletotrichum acutatum at 10 ug/disc after 48 hrs by disc diffusion assay. It is filed as functional. Conditions: read-out: IZ. The procedure, abridged:
as §1

The next assay has as its system Escherichia coli. In words: Antibacterial activity against Escherichia coli at 10 ug/disc after 48 hrs by disc diffusion assay. It is filed as functional. The note with it: read-out: IZ. The procedure, abridged:
as §2

For the next assay, the system named is Botrytis. In words: Antifungal activity against Botrytis cinerea at 10 ug/disc after 48 hrs by disc diffusion assay. It is filed as functional. The note with it: read-out: IZ. The procedure, abridged:
as §1

The next assay has as its system Aedes aegypti. In words: Induction of locomotory deffect in Aedes aegypti Rockefeller larvae after 24 hrs. It is filed as functional, organism-based. The procedure, abridged:
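Eggs hatched under vacuum for 30 min and larvae kept at 25 °C in tap water with liver powder suspension. At 24 h posthatch, 7–11 larvae per well of a 24-well plate were placed in 0.9 mL food/water. Treatments were added in 100 µL distilled water, and effects were scored 24 h later.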

Structures are written as SMILES.

On to `CCCCC[C@@H](O)[C@H]1C(=O)O[C@H](C)[C@@H](O)/C=C/C=C/C=C/C=C/C=C(\C)[C@@H](O)C[C@H](O)C[C@H](O)C[C@H](O)C[C@H](O)C[C@H](O)C[C@@H]1O` [FILIPIN], for which the zone of inhibition at 10 µg/disc in the assay on Saccharomyces cerevisiae, with Beauveria bassiana, in the assay on Bacillus cereus, with Colletotrichum, in the assay on Escherichia coli and in the assay on Botrytis was over 5 mm in each case.
Molecule `NCC[C@H](O)C[C@H]1NC(=O)[C@H](CO)NC(=O)[C@@H]2C[C@@H](O)CN2C(=O)C2(CC2)NC(=O)[C@H](CO)NC(=O)[C@@H](CO)NC(=O)CCNC1=O` [SERINOCYCLIN A] returned an EC50 in the assay with Aedes aegypti of 59 ppm.
As for `CN(C)[C@@H]1C(O)=C(C(N)=O)C(=O)[C@@]2(O)C(O)=C3C(=O)c4c(O)cccc4[C@@](C)(O)[C@H]3C[C@@H]12` [TETRACYCLINE], the zone of inhibition at 10 µg/disc in the assay on Saccharomyces cerevisiae, in the assay with Beauveria bassiana, in the assay with Bacillus cereus, with Colletotrichum, in the assay with Escherichia coli and in the assay on Botrytis was over 5 mm each time.
